In ChEMBL document CHEMBL1811919, “Effects of β-glucosidase hydrolyzed products of harpagide and harpagoside on cyclooxygenase-2 (COX-2) in vitro” (Bioorg Med Chem, 2011):
Activity calls are given as the source filed them. The calls are words filed in the database; no cut-off is given here.

Columns and labels:
RAW264.7 [1] = experiment: Cytotoxicity against mouse RAW264.7 cells at 2.5 to 100 uM after 18 hrs by MTT assay; format: cell-based; details: raw264.7, 18 h
Outline: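 RAW 264.7 murine macrophages in 96-well plates co-incubated with compound or vehicle for 18 h. MTT added to […] final, then 4 h further incubation with DMSO; formazan read at 570 nm. Toxic if MTT metabolism more than 20% below control.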

[2] = target: T1, Prostaglandin G/H synthase 1 (Ovis aries) (UniProt P05979); experiment: Inhibition of ovine COX1 at 2.5 to 100 uM incubated for 10 mins by enzyme immunoassay
T1 sequence (whole entry): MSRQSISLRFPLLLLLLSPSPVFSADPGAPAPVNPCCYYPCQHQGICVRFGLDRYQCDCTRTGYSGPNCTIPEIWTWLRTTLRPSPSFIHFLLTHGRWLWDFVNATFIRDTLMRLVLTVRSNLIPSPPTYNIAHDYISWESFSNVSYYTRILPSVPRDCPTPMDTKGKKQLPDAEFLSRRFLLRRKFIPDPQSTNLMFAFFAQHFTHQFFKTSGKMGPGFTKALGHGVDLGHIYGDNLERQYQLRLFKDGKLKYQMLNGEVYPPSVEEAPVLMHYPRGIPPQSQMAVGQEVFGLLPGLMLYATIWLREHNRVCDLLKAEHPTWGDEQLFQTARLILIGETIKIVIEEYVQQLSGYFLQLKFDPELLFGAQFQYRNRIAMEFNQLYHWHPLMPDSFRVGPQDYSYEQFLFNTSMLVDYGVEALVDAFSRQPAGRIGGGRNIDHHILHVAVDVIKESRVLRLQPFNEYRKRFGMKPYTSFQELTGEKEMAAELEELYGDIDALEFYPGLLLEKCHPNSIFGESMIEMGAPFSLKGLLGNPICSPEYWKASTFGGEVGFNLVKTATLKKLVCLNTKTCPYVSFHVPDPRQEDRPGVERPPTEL
Outline: (§1)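 Screening kit assay. Ovine COX-1 or human recombinant COX-2 with heme in reaction buffer, incubated with compound or DMSO for 10 min. Arachidonic acid added from a 10 mM stock, reaction 2 min at 37 °C. Stopped with 1 M HCl, then saturated SnCl2 for 5 min at room temperature. Prostaglandins quantified by EIA. Background from inactivated enzyme; DMSO taken as 100% activity. Mean ± SEM, Dunnett's test.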

[3] = target: T2, Prostaglandin G/H synthase 2 (Homo sapiens) (UniProt P35354); experiment: (§2) Inhibition of human recombinant COX2 incubated for 10 mins by enzyme immunoassay; outline: as §1
T2 sequence (whole entry): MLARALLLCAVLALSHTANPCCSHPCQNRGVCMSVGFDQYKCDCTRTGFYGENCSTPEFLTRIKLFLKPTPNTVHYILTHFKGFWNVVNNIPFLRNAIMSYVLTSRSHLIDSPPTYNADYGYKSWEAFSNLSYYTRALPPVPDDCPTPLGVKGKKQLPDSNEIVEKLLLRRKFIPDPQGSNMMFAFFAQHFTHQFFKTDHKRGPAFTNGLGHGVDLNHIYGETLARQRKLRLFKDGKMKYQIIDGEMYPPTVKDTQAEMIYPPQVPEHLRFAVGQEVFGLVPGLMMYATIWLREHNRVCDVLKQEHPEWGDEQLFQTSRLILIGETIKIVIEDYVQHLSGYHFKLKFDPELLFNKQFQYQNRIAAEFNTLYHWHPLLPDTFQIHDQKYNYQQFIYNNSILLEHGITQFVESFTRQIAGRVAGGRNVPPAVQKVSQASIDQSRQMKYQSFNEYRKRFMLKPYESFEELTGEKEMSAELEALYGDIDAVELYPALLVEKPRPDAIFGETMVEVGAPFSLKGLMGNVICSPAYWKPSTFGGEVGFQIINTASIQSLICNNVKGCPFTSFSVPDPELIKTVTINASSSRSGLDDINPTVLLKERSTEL

[4] = target: T3, Prostaglandin G/H synthase 2 (Homo sapiens, UniProt P35354); experiment: as §2; outline: as §1
T3 sequence (P35354 whole entry): T2 sequence (whole entry)

RAW264.7 [5] = experiment: Effect on basal COX-2 mRNA expression in mouse RAW264.7 cells at 20 uM by RT-PCR; format: functional, cell-based
RAW264.7 [6] = experiment: Effect on basal COX-2 mRNA expression in mouse RAW264.7 cells at 100 uM by RT-PCR; format: functional, cell-based
RAW264.7 [7] = experiment: Inhibition of LPS-induced COX-2 mRNA expression in mouse RAW264.7 cells at 100 uM pre-incubated for 3 hrs before LPS challenge measured 24 hrs post LPS challenge by RT-PCR; format: functional
Outline: (§3)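 RAW 264.7 cells seeded at 2 × 10⁵ per well and grown to confluence, treated with compound or vehicle for 3 h, then stimulated with LPS 1 µg/ml for 24 h. Total RNA extracted; SYBR real-time RT-PCR, 40 cycles of 95 °C 15 s / 60 °C 1 min, samples in duplicate. Quantified by 2^-ΔΔCt, normalized to β-actin, fold change relative to untreated cells. TPCK 20 µM positive control.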

RAW264.7 [8] = experiment: Inhibition of LPS-induced nitric oxide production in mouse RAW264.7 cells at 2.5 to 100 uM pre-incubated for 20 mins before LPS challenge measured 18 hrs post LPS challenge by Griess method; format: functional, cell-based
Outline: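 RAW264.7 cells at 2 × 10⁵ per well pretreated with compound, aminoguanidine or vehicle for 20 min, then co-incubated with LPS 1 µg/ml for a further 18 h. Supernatant mixed with Griess reagent (1% sulfanilamide, 0.1% naphthylethylenediamine) for nitrite read-out.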

RAW264.7 [9] = experiment: Inhibition of LPS-induced TNFalpha production in mouse RAW264.7 cells at 2.5 to 100 uM pre-incubated for 30 mins before LPS challenge measured 6 hrs post LPS challenge by ELISA; format: functional, cell-based
Outline: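 RAW264.7 cells at 2 × 10⁵ per well pretreated with compound, dexamethasone or vehicle for 30 min, then co-incubated with LPS 100 ng/ml for a further 6 h before TNF-α measurement.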

RAW264.7 [10] = experiment: Inhibition of LPS-induced TNFalpha production in mouse RAW264.7 cells pre-incubated for 30 mins before LPS challenge measured 6 hrs post LPS challenge by ELISA; format: functional, cell-based
Outline: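 RAW264.7 macrophages at 2 × 10⁵ cells/well, pretreated with test compound, dexamethasone or vehicle for 30 min, then co-incubated with LPS (100 ng/ml) for a further 6 h. Concentrations tested 2.5–100 μM.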

RAW264.7 [11] = experiment: Inhibition of LPS-induced nitric oxide production in mouse RAW264.7 cells pre-incubated for 20 mins before LPS challenge measured 18 hrs post LPS challenge by Griess method; format: functional, cell-based
Outline: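 RAW264.7 cells at 2 × 10⁵ cells/well, pretreated with test compound, aminoguanidine or vehicle for 20 min, then LPS co-incubation for a further 18 h. Supernatant mixed with Griess reagent (1% sulfanilamide plus 0.1% naphthylethylenediamine). Concentrations tested 2.5–100 μM.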

[12] = target: T2, Prostaglandin G/H synthase 2 (Homo sapiens); experiment: Inhibition of human recombinant COX2 at 2.5 to 100 uM incubated for 10 mins by enzyme immunoassay; outline: as §1
RAW264.7 [13] = experiment: Inhibition of LPS-induced COX-2 mRNA expression in mouse RAW264.7 cells at 20 uM pre-incubated for 3 hrs before LPS challenge measured 24 hrs post LPS challenge by RT-PCR; format: functional; outline: as §3
[14] = target: T1, Prostaglandin G/H synthase 1 (Ovis aries); details: 50 uM

Structure (SMILES)	Activity (RAW264.7 [1])	inhibition [2]	Activity (RAW264.7 [5])	Activity (RAW264.7 [6])	inhibition (RAW264.7 [8])	inhibition (RAW264.7 [9])	also measured
C[C@]1(O)C[C@@H](O)[C@](O)(CC=O)[C@@H]1C=O	Non-toxic	inactive	inactive	inactive	inactive	inactive	inhibition [3]: Dose-dependent effect; IC50 [4]: 43.3 µM; inhibition at 100 µM (RAW264.7 [7]): 47.6%
C[C@]1(O)C[C@@H](O)[C@]2(O)C=CO[C@@H](O[C@@H]3O[C@H](CO)[C@@H](O)[C@H](O)[C@H]3O)[C@@H]21 [HARPAGIDE]	Non-toxic	–	–	–	–	–	–
C[C@@H]1C[C@H]2[C@@H]3CCC4=CC(=O)C=C[C@]4(C)[C@@]3(F)[C@@H](O)C[C@]2(C)[C@@]1(O)C(=O)CO	–	–	–	–	–	–	inhibition (RAW264.7 [10]): Active; inhibition (RAW264.7 [11]): Active
N=C(N)NN	–	–	–	–	–	–	inhibition (RAW264.7 [10]): Active; inhibition (RAW264.7 [11]): Active
C[C@]1(O)C[C@@H](O)[C@]2(O)C=CO[C@@H](O[C@H]3O[C@H](CO)[C@@H](O)[C@H](O)[C@H]3O)[C@@H]21	–	inactive	inactive	inactive	inactive	inactive	inhibition [12]: inactive; inhibition (RAW264.7 [7]): inactive
Cc1ccc(S(=O)(=O)N[C@@H](Cc2ccccc2)C(=O)CCl)cc1 [TPCK]	–	–	–	–	–	–	inhibition at 20 µM (RAW264.7 [13]): 59.5%
C[C@]1(OC(=O)/C=C/c2ccccc2)C[C@@H](O)[C@]2(O)C=CO[C@@H](O[C@@H]3O[C@H](CO)[C@@H](O)[C@H](O)[C@H]3O)[C@@H]21 [HARPAGOSIDE]	Non-toxic	inactive	inactive	inactive	inactive	inactive	inhibition [12]: inactive; inhibition (RAW264.7 [7]): inactive
CC(=O)Oc1ccccc1C(=O)O	–	–	–	–	–	–	inhibition [14]: Active
